# mIAP activ = increases mouse intestinal alkaline phosphatase activity. muIAP, CDP-Star luminescence, 30 min; active compounds read high; 1 = vehicle-only enzyme signal, 0 = enzyme-free wells. activation factor at 10 µM. 0.24% of 330,000 active;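 active means activation factor of at least 2 at 20 µM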
#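 Assay system: mouse IAP enzyme; Reagent: CDP-Star chemiluminescent phosphatase substrate; Compound: DMSO-dissolved test compounds; Incubation: 30 min, room temperature; Technique: luminescence from enzymatic CDP-Star hydrolysis; Controls: DMSO-only wells and no-enzyme negative control.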
# bIAP act = intestinal alkaline phosphatase (bovine) activation. 0.17% of 200,000 active. purified bovine IAP, CDP-star luminescence, 30 min; active compounds read high; fold of DMSO-control signal, blank-subtracted. AID 1016. activation factor at 20 µM;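 active means activation factor of 2 or more at 20 µM, a signal rise over negative controls twice the positive control's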
# hIAP activ = increases human intestinal alkaline phosphatase activity; P09923; purified human IAP, CDP-Star luminescence, 30 min; active compounds read high; 1 = vehicle-only enzyme, 0 = enzyme-free background; activation factor at 10 µM; 0.16% of 330,000 active;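 active means activation factor of the enzyme at least 2-fold when tested at 20 µM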
# Target sequence (P09923 whole entry, looked up): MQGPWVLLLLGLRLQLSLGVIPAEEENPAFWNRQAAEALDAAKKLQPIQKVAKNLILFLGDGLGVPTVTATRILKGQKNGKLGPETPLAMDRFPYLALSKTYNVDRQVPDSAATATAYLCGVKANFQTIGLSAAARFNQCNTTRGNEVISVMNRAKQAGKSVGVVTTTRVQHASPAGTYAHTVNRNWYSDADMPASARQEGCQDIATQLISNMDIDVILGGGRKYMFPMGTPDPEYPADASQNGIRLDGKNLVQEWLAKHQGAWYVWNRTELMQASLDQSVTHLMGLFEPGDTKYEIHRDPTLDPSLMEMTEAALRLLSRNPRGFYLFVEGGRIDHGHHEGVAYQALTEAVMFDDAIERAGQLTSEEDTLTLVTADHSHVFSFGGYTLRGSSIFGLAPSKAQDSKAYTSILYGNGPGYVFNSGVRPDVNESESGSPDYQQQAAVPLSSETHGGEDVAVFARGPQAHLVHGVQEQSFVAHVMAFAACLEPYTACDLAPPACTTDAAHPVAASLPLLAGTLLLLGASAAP
# mIAP inh = mouse IAP inhibition; inhibition, % at 10 µM; 0.2% of 330,000 active; purified mouse IAP, CDP-Star luminescence, 30 min; AID 2806;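 active means inhibition of at least 40% at 10 µM in the primary screen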;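 further: plate controls were DMSO with enzyme for no effect and no enzyme wells for full effect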
# bIAP inh = blocks bovine intestinal alkaline phosphatase activity | purified bovine IAP, CDP-star luminescence, 30 min | inhibition, % at 20 µM | 190,000 tested, under 10 active | AID 1019;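 active means over 50% inhibition of intestinal alkaline phosphatase at 20 µM in the single-dose screen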
#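 System: Purified bovine intestinal alkaline phosphatase (IAP) enzyme | Input: IAP diluted 1/65,000,000 in the well | Also added: CDP-star chemiluminescent phosphatase substrate, 30 µM final | Dosing: 20 µM single dose | Times: Enzyme reaction for 30 min at room temperature | Detection: Luminescence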
# hIAP block = blocks human intestinal alkaline phosphatase; P09923; purified IAP, CDP-Star luminescence, 30 min; inhibition, % at 10 µM; 0.12% of 330,000 active; AID 2544;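 active means inhibition reaching a set limit with compound at 10 µM in the primary screen, cut at about 35% in these data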;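 further: plate controls were DMSO wells with enzyme for no effect and no-enzyme buffer wells for full effect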
# hIAP act confirm = human IAP activation confirmation | shares compounds with hIAP activ | purified IAP, CDP-Star luminescence, 30 min; active compounds read low | activation (%Activity, negative = activation), % at 8.3 µM | 10% of 880 active;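 active means at least twofold enzyme activation in any of six single-dose repeats, which the averaged readout prints as negative percent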
# Active calls of the source: *; / = no result given. Most compounds without a hit are left out; they make up all but 0.77% or so of the library.
SMILES,mIAP activ,bIAP act,hIAP activ,mIAP inh,bIAP inh,hIAP block,hIAP act confirm
O=C(NC(=S)NNC(=O)c1ccc(Cl)cc1Cl)c1cccnc1,0.728,1,1.05,27.2,-2.9,-5.0,/
N#Cc1cc(Oc2ccccc2)c(-n2nnc3ccccc32)cc1C#N,0.924,0.9,0.648,7.6,12.7,35.2*,40.7
COc1ccc(N2CCN(CCNC(=O)CCC(=O)NNc3nc4ccccc4c4nc(C)nn34)CC2)cc1,0.897,/,2.45*,10.3,/,-145.4,-24.0
CCOC(=O)c1cc(COc2cc(Cl)cc(Cl)c2)on1,1.03,/,0.913,-3.4,/,8.7,/
Cc1ccc(C(=O)NNC(=O)c2csc(N3CCOCC3)n2)o1,0.87,/,1.9,13.0,/,-90.4,/
CN1/C(=C/c2cccc[n+]2CCO)Sc2ccccc21,1,/,0.632,-0.1,/,36.8*,11.3
CC(C)OCCCNC(=O)Cn1nc(-c2ccccc2)ccc1=O,1.13,1,1.09,-13.2,2.8,-8.6,/
Nc1ccc(-c2c3ccc(=O)cc-3oc3cc(O)ccc23)cc1C(=O)O,0.737,/,0.643,26.3,/,35.7*,64.5
COc1cccc(CN(CC(=O)NCc2ccco2)C(=O)CNS(=O)(=O)c2ccccc2)c1,0.984,/,0.912,1.6,/,8.8,/
Cc1ccc(NC(=O)c2ccccc2NS(=O)(=O)c2ccc(Cl)s2)cc1S(=O)(=O)N1CCOCC1,0.959,0.9,0.99,4.1,8.4,1.0,/
COc1ccc(NC(=O)c2cc(-c3cc(C)c(C)cc3O)n[nH]2)c(OC)c1,1.04,/,2.12*,-4.4,/,-111.5,-19.5
CC(=O)NC(=S)NNC(=O)C(c1ccccc1)c1ccccc1,1.05,2*,2.03*,-5.1,-98.9,-103.4,7.2
c1ccc(CC2=NCCN2)cc1,1.14,0.9,1.04,-13.5,5.9,-4.5,/
CCCSc1n[nH]c(NC(C)=O)n1,0.926,1,1.03,7.4,0.0,-2.7,/
CCCN(CC(=O)Nc1ccc(F)c(F)c1F)CC(=O)Nc1c(C)n(C)n(-c2ccccc2)c1=O,1.01,/,1.29,-1.1,/,-28.8,/
COc1ccc(OC)c(S(=O)(=O)n2nnc3ccccc32)c1,0.965,0.9,0.631,3.5,5.8,36.9*,-53.6
CC(C)(C)c1ccc(OCCC(=O)OCC(=O)NC2CCS(=O)(=O)C2)cc1 (centres undefined),0.907,/,0.869,9.3,/,13.1,/
CC1=NN(c2ccccc2)C(=O)/C1=C\C=C1\N(C)c2ccccc2C1(C)C,0.597,1,0.596,40.3*,-0.2,40.4*,-24.2
Cc1c(Cl)cccc1NC(=O)c1cc(-c2ccccc2O)n[nH]1,1.08,0.9,2.01*,-7.7,7.0,-100.9,5.1
Cc1cc(C)c(C)c(C(=O)CSc2nnc(-c3ccc4[nH]c(C)c(C)c4c3)o2)c1C,1.1,1,0.94,-9.8,2.4,6.0,/
COC(=O)C(Cc1ccccc1)NC(=O)c1cc(S(=O)(=O)N(C)C)ccc1Cl (centres undefined),0.904,1,0.899,9.6,-0.2,10.1,/
CCN(CC)S(=O)(=O)c1ccc(C(=O)Nc2cccc(C)c2)cc1,1.14,0.9,1.15,-13.6,11.2,-14.6,/
O=C(NCC(F)(F)F)Nc1cccnc1,1.11,0.9,0.46,-11.4,9.9,54.0*,7.4
CCc1ccc(/C=N/Nc2ncnc3nc[nH]c23)cc1,0.978,/,2.67*,2.2,/,-166.7,33.8
COc1ccc(-n2nc3c(N4CCC(C(=O)NCc5cccc(C)c5)CC4)nnc(C)c3c2C)cc1,1.27,/,2.21*,-27.0,/,-121.3,-41.7
SMILES,mIAP activ,bIAP act,hIAP activ,mIAP inh,bIAP inh,hIAP block,hIAP act confirm
COc1ccc(/C(O)=C/C(=O)C(=O)NNC(=O)c2ccccc2)cc1,0.893,/,2.17*,10.7,/,-117.3,-2.6
COc1ccc(CCNC(=O)c2cc(-c3cc(C)ccc3O)n[nH]2)cc1OC,1.68,2*,2.68*,-67.8,-95.9,-167.6,-9.3
CN(C)CCN(CC1CCCN(Cc2ccccc2F)C1)C(=O)c1ccc(Cl)cc1 (centres undefined),1.02,/,1,-2.5,/,-0.3,/
CN(CC(=O)Nc1ccccc1Cl)C(=O)COC(=O)c1cnccn1,1.03,/,0.649,-2.8,/,35.1*,-0.9
CCS(=O)(=O)Nc1cc2c3c(c1)CCC(=O)N3CCC2,0.983,/,0.628,1.7,/,37.2*,9.7
COc1ccccc1CNC(=O)Cn1nc(C)c([N+](=O)[O-])c1C,0.961,/,0.628,3.9,/,37.2*,-59.1
CCCCCc1c(C)nc(Nc2nc(C)c3cc(OC)ccc3n2)[nH]c1=O,0.813,1.6,2.11*,18.7,-57.0,-110.7,17.3
COc1cccc(/C=N/Nc2nn3cnnc3c3ccccc23)c1O,1.09,1.5,2.05*,-9.2,-49.0,-104.9,40.4
COC(=O)c1[nH]c2ccccc2c1NC(=O)CNC1CCCCC1,0.962,1,0.47,3.8,3.9,53.0*,-31.7
Cc1ccc(CN(C)C(=O)COC(=O)CSc2cc(C)c3ccccc3n2)cc1,0.997,/,0.864,0.3,/,13.6,/
O=C(NNC(=O)c1n[nH]c(=O)c2ccccc12)c1ccc(Br)cc1,0.854,/,2.13*,14.6,/,-112.9,-11.9
O=c1/c(=C\c2ccc(O)cc2)sc2n1C(c1ccccc1)C(c1ccccc1)=NN=2 (centres undefined),0.708,0.7,0.628,29.2,34.3,37.2*,-34.2
O=C1C(Nc2ccccc2)=C(N2CCCCC2)C(=O)c2ccccc21,1,0.8,0.961,-0.3,15.9,3.9,/
Cc1cccc(OCC(=O)NNC(=O)c2ccc3nc[nH]c3c2)c1,1,/,2.36*,-0.5,/,-135.9,-117.3*
C=C1CCN([C@@H](CC(C)C)C(=O)NCc2ccc(Cl)c(Cl)c2)S(=O)(=O)c2ccccc21,1.19,/,0.761,-19.2,/,23.9,/
O=C1CC(c2ccc(O)cc2)Oc2cc(O)cc(O)c21 (centres undefined),1.01,1.1,1.02,-1.4,-12.7,-2.5,/
N#Cc1ccccc1NC(=O)COc1ccc2c(c1)OCO2,1.04,/,0.923,-3.8,/,7.7,/
CN(C)c1ccc(N=Cc2ccco2)cc1,0.86,0.8,0.897,14.0,21.2,10.3,/
CCOC(=O)c1c(NC(=O)Cn2cc([N+](=O)[O-])cn2)sc2c1CCC2,0.927,1,0.645,7.3,-4.5,35.5*,-90.5*
N#Cc1cccc(NC(=O)CSc2sc3c(O)cc(=O)[nH]c3c2C#N)c1,0.839,/,1.06,16.1,/,-5.6,/
COc1ccc(NC(=O)NNC(=O)c2cc3ccccc3cc2O)cc1,0.937,/,2.34*,6.3,/,-133.6,3.6
CC(Oc1ccc(F)cc1F)C(=O)NNC(=S)NCC1CCCO1 (centres undefined),1.03,/,2.23*,-3.4,/,-123.4,1.1
O=C(CSc1nnc(NC2CC2)s1)c1ccc[nH]1,1,/,1.04,-0.1,/,-3.8,/

# Screening data from PubChem BioAssay.
